The source made the active and inactive calls. No cut-off for these calls is given here.
What was measured:
[1] = molecular target: Mitogen-activated protein kinase kinase kinase 15 (Homo sapiens) (UniProt Q6ZN16); assay: Inhibition of human partial length MAP3K15 (T625 to L932 residues) expressed in bacterial expression system assessed as residual activity at 10 uM by kinome scan method relative to control
Method in brief: (§1)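 KINOMEscan binding assay, test compound at 10 μM against a 52-kinase panel. % Ctrl = (compound signal − positive control signal)/(negative control signal − positive control signal) × 100, with DMSO as negative control (100%) and a positive control (0%).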

[2] = molecular target: T1, Phosphatidylinositol 4,5-bisphosphate 3-kinase catalytic subunit alpha isoform (Homo sapiens, UniProt P42336); assay: Inhibition of recombinant human PI3Kalpha using PIP2 as substrate incubated for 1 hr by kinase-glo luminescent assay
[3] = molecular target: Mitogen-activated protein kinase kinase kinase 13 (Homo sapiens) (UniProt O43283); assay: Inhibition of human full length LZK (M1 to W966 residues) expressed in bacterial expression system assessed as residual activity at 10 uM by kinome scan method relative to control; method in brief: as §1
[4] = molecular target: Phosphatidylinositol 4-phosphate 3-kinase C2 domain-containing subunit beta (Homo sapiens) (UniProt O00750); assay: Inhibition of human partial length PIK3C2B (M1 to L1634 residues) expressed in bacterial expression system assessed as residual activity at 10 uM by kinome scan method relative to control; method in brief: as §1
[5] = molecular target: Phosphatidylinositol 4,5-bisphosphate 3-kinase catalytic subunit delta isoform (Homo sapiens) (UniProt O00329); assay: Inhibition of human partial length PIK3CD (R108 to Q1044 residues) expressed in mammalian expression system assessed as residual activity at 10 uM by kinome scan method relative to control
Method in brief: (§2)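 KINOMEscan competitive binding screen at 10 μM test compound against a 52-kinase panel. Output is % Ctrl = (test signal − positive control signal)/(negative control signal − positive control signal) × 100. DMSO is the negative control (100%) and the positive control is set to 0%.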

[6] = molecular target: Phosphatidylinositol 3-kinase C2 domain-containing subunit gamma (Homo sapiens) (UniProt O75747); assay: Inhibition of human partial length PIK3C2G (M1 to I1446 residues) expressed in mammalian expression system assessed as residual activity at 10 uM by kinome scan method relative to control; method in brief: as §1
[7] = molecular target: Ankyrin repeat and protein kinase domain-containing protein 1 (Homo sapiens) (UniProt Q8NFD2); assay: Inhibition of human partial length ANKK1 (M1 to A305 residues) expressed in bacterial system assessed as residual activity at 10 uM by kinome scan method relative to control; method in brief: as §1
[8] = molecular target: BMP-2-inducible protein kinase (Homo sapiens) (UniProt Q9NSY1); assay: Inhibition of human partial length BIKE (S34 to N329 residues) expressed in bacterial system assessed as residual activity at 10 uM by kinome scan method relative to control; method in brief: as §1
[9] = molecular target: Mitotic checkpoint serine/threonine-protein kinase BUB1 (Homo sapiens) (UniProt O43683); assay: Inhibition of human partial length BUB1 (Q724 to K1085 residues) expressed in bacterial system assessed as residual activity at 10 uM by kinome scan method relative to control; method in brief: as §1
[10] = molecular target: T2, Serine/threonine-protein kinase mTOR (Homo sapiens, UniProt P42345); assay: Inhibition of mTOR in human U87MG cells assessed as suppression of phosphorylation of S6 ribosomal at Ser235/236 residues at 25 nM after 3 hrs by Western blot analysis; format: cell-based; conditions: U87
Method in brief: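 U87MG cells were seeded at 1×10^6 per well and held overnight at 37 °C, 5% CO2. They were then exposed to a range of inhibitor concentrations for 3 h at 37 °C. Phospho-Akt (Ser473, Thr308), phospho-S6 (Ser235/236) and phospho-4E-BP1 (Thr37/46) were measured by Western blot with GAPDH as loading control. Bands were quantified as mean ± SD of 3 biological replicates against untreated cells.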

[11] = molecular target: Cyclin-dependent kinase 17 (Homo sapiens) (UniProt Q00537); assay: Inhibition of human full length PCTK2 (M1 to F523 residues) expressed in bacterial expression system assessed as residual activity at 10 uM by kinome scan method relative to control; method in brief: as §1
[12] = molecular target: Dual specificity mitogen-activated protein kinase kinase 5 (Homo sapiens) (UniProt Q13163); assay: Inhibition of human partial length MEK5 (L98 to P448 residues) expressed in mammalian expression system assessed as residual activity at 10 uM by kinome scan method relative to control; method in brief: as §1
[13] = molecular target: Membrane-associated tyrosine- and threonine-specific cdc2-inhibitory kinase (Homo sapiens) (UniProt Q99640); assay: Inhibition of human partial length PKMYT1 (A88 to G366 residues) expressed in bacterial expression system assessed as residual activity at 10 uM by kinome scan method relative to control; method in brief: as §2
[14] = system: PC-3; assay: Growth inhibition of human PC3 cells after 72 hrs by sulforhodamine B assay; format: functional
[15] = molecular target: T1, Phosphatidylinositol 4,5-bisphosphate 3-kinase catalytic subunit alpha isoform; assay: Inhibition of human partial length PIK3CA (R108 to N1068 residues) expressed in mammalian expression system assessed as residual activity at 10 uM by kinome scan method relative to control; method in brief: as §2
[16] = molecular target: Cyclin-dependent kinase-like 5 (Homo sapiens) (UniProt O76039); assay: Inhibition of human partial length CDKL5 (M1 to S337 residues) expressed in mammalian expression system assessed as residual activity at 10 uM by kinome scan method relative to control; method in brief: as §1
[17] = molecular target: Phosphatidylinositol 3-kinase catalytic subunit type 3 (Homo sapiens) (UniProt Q8NEB9); assay: Inhibition of human partial length VPS34 (S282 to H879 residues) expressed in mammalian expression system assessed as residual activity at 10 uM by kinome scan method relative to control; method in brief: as §2
[18] = molecular target: AP2-associated protein kinase 1 (Homo sapiens) (UniProt Q2M2I8); assay: Inhibition of human partial length AAK1 (G25 to L333 residues) expressed in bacterial system assessed as residual activity at 10 uM by kinome scan method relative to control; method in brief: as §1
[19] = Half life in Sprague-Dawley rat at 5 mg/kg, po; format: ADME, organism-based; conditions: in vivo
Method in brief: (§3)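 Male Sprague-Dawley rats (n = 3) given a single oral gavage of 5 mg/kg as a homogeneous opaque suspension in 0.5% methylcellulose; plasma concentration-time curves used to derive mean PK parameters.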

[20] = molecular target: T2, Serine/threonine-protein kinase mTOR; assay: Inhibition of mTOR in human U87MG cells assessed as suppression of phosphorylation of S6 ribosomal at 25 nM after 3 hrs by Western blot analysis; conditions: U87
[21] = molecular target: Phosphatidylinositol 4,5-bisphosphate 3-kinase catalytic subunit gamma isoform (Homo sapiens, UniProt P48736); assay: Inhibition of human partial length PIK3CG (S144 to A1102 residues) expressed in mammalian expression system assessed as residual activity at 10 uM by kinome scan method relative to control; method in brief: as §2
[22] = Cmax in Sprague-Dawley rat at 5 mg/kg, po; format: ADME, organism-based; set-up: route oral, dose 5 mg/kg; conditions: in vivo; method in brief: as §3
[23] = molecular target: Phosphatidylinositol 5-phosphate 4-kinase type-2 beta (Homo sapiens) (UniProt P78356); assay: Inhibition of human full length PIP5K2B (M1 to T416 residues) expressed in bacterial expression system assessed as residual activity at 10 uM by kinome scan method relative to control; method in brief: as §1
Chain of Phosphatidylinositol 5-phosphate 4-kinase type-2 beta (Homo sapiens) (P78356 whole entry, the tested form may be a part): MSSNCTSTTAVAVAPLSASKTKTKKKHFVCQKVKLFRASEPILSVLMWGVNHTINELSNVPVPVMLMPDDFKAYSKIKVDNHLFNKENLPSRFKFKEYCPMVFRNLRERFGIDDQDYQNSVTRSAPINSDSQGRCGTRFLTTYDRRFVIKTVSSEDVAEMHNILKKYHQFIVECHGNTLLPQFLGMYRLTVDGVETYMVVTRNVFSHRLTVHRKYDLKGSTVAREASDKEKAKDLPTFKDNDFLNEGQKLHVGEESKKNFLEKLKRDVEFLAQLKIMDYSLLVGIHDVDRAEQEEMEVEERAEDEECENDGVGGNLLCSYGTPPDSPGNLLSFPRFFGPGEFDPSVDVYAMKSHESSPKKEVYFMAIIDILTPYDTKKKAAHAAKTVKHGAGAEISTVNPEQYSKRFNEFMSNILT

T1 sequence (P42336 whole entry, the tested form may be a part, canonical isoform): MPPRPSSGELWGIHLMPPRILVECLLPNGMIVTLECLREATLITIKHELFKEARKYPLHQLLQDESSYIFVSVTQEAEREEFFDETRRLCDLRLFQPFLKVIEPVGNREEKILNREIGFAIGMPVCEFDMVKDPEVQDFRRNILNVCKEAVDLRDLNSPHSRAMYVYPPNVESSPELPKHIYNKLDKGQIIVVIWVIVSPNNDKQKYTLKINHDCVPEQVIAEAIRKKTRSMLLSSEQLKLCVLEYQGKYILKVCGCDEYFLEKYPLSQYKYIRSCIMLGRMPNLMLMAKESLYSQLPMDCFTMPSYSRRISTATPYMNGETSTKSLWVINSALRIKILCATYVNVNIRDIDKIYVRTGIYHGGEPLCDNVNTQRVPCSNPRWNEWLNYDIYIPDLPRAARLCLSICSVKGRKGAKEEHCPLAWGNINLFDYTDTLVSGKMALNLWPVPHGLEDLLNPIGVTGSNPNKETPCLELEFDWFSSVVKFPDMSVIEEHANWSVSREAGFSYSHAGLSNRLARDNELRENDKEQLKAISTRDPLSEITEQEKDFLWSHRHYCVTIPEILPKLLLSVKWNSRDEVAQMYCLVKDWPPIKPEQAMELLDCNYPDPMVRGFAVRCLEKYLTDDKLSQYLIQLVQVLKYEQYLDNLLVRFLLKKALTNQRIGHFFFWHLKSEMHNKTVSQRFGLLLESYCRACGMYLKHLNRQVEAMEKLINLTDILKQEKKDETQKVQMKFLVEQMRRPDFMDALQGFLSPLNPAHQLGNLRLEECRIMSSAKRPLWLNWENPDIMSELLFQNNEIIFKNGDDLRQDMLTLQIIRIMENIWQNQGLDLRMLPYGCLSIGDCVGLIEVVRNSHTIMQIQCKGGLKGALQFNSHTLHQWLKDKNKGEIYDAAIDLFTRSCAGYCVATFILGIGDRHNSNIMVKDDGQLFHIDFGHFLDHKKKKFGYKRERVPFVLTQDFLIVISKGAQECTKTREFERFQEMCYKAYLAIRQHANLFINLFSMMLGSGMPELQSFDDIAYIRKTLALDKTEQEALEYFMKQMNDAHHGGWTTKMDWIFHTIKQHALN
Chain of Phosphatidylinositol 4-phosphate 3-kinase C2 domain-containing subunit beta (Homo sapiens) (O00750 whole entry, the tested form may be a part, canonical isoform): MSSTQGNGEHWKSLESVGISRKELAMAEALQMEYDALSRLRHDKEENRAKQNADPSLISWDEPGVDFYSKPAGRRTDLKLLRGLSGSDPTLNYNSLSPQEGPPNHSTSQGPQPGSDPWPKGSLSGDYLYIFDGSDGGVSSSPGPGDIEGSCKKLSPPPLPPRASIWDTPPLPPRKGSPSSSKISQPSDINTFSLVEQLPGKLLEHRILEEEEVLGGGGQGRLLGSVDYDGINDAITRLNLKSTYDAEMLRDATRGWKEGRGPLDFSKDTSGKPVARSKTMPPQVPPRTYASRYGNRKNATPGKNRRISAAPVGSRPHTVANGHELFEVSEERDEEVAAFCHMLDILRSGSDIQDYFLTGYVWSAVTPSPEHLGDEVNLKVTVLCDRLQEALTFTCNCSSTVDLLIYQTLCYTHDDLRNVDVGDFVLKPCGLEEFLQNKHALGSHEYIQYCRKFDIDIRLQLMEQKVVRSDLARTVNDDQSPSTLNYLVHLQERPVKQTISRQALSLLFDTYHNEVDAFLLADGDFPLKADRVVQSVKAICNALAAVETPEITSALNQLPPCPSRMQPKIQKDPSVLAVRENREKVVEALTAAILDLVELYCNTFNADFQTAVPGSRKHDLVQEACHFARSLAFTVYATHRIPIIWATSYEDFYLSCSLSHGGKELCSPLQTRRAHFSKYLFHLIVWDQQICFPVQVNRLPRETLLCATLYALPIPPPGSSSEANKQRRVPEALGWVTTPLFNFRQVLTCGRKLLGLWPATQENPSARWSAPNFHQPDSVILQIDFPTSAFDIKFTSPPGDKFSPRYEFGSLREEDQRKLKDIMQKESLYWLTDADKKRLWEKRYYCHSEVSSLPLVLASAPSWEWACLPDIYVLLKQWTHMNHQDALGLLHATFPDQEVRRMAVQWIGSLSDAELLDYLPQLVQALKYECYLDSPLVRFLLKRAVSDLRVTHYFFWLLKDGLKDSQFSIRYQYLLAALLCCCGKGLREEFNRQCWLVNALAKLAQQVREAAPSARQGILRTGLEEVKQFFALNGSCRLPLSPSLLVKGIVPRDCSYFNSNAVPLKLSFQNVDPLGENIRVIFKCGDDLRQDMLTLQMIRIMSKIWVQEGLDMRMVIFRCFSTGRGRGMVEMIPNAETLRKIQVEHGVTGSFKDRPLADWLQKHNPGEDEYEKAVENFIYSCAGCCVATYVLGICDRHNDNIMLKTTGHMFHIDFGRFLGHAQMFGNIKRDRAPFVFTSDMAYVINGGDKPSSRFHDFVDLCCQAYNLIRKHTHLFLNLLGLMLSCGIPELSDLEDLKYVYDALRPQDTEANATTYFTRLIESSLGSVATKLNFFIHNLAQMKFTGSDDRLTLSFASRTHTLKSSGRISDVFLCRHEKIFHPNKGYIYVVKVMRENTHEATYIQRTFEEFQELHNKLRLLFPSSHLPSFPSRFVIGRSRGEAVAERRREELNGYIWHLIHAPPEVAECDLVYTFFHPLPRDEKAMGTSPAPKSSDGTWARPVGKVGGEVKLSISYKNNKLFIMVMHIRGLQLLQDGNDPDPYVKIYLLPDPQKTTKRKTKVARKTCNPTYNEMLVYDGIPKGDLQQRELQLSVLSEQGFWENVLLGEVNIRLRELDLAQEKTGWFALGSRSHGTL
Chain of Phosphatidylinositol 3-kinase catalytic subunit type 3 (Homo sapiens) (Q8NEB9 whole entry, the tested form may be a part): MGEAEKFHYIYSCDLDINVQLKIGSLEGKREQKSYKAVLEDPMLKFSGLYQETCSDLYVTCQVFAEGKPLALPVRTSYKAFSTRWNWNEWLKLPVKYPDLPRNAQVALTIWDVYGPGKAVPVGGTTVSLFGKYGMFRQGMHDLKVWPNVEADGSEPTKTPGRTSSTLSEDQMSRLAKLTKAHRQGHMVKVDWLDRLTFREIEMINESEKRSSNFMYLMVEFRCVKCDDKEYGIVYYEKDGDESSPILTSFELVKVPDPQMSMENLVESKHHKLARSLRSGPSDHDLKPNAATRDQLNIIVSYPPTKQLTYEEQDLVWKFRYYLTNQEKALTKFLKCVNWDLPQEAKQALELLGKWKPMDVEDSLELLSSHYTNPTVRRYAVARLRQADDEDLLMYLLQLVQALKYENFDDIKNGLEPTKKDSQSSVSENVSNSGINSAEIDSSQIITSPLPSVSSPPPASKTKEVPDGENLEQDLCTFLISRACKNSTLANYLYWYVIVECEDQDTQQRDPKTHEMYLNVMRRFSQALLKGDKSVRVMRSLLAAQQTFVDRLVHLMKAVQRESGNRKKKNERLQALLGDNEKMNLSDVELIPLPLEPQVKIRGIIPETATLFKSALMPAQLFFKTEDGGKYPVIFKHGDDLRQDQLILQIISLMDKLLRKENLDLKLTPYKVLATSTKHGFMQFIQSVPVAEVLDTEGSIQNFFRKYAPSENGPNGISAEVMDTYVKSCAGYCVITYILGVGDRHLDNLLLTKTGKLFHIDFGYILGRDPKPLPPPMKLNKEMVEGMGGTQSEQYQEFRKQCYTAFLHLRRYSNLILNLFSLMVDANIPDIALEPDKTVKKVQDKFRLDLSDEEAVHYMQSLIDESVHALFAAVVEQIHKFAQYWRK
Chain of Phosphatidylinositol 4,5-bisphosphate 3-kinase catalytic subunit delta isoform (Homo sapiens) (O00329 whole entry, the tested form may be a part, canonical isoform): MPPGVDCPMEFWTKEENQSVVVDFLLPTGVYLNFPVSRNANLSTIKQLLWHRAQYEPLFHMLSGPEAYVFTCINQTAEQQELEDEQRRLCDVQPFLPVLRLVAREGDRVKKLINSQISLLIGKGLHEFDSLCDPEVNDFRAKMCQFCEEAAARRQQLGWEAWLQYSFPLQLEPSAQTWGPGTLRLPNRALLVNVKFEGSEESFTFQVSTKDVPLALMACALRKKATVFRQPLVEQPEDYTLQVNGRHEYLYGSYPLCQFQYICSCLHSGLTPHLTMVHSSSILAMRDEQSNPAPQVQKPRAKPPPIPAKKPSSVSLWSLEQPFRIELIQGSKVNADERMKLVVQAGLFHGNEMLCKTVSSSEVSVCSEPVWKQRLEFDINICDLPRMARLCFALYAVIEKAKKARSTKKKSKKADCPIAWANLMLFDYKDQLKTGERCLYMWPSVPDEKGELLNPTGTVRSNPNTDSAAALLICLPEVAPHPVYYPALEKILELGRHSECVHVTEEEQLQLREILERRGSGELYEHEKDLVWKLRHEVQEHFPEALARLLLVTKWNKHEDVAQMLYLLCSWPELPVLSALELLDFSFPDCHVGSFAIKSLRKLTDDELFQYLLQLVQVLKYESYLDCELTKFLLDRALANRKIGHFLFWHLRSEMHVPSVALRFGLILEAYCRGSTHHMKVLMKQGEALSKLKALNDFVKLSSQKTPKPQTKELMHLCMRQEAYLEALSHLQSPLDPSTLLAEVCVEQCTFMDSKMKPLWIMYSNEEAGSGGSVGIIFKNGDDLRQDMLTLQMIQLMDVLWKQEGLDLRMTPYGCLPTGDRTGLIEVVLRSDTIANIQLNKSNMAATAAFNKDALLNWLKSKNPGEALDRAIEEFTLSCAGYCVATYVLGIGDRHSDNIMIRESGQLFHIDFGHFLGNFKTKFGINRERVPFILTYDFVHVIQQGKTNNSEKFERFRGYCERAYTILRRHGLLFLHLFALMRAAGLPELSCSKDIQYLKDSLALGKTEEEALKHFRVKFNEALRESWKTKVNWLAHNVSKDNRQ

- Activity [1]: 45%
- IC50 [2]: 0.8 nM
- Activity [3]: 53%
- Activity [4]: 0%
- Activity [5]: 0%
- Activity [6]: 0%
- Activity [7]: 100%
- Activity [8]: 49%
- Activity [9]: 91%
- inhibition [10]: Active
- Activity [11]: 100%
- Activity [12]: 63%
- Activity [13]: 70%
- GI50 [14]: 360 nM
- Activity [15]: 0%
- Activity [16]: 69%
- Activity [17]: 0.1%
- Activity [18]: 44%
- half-life [19]: 1.85 h
- inhibition [20]: Active
- Activity [21]: 0%
- Cmax [22]: 903 ng/mL
- Activity [23]: 9.4%
Compound: COc1ncc(-c2ccc3nccc(/C(C)=C/C(=O)N4CCN(C)CC4)c3c2)cc1NS(=O)(=O)c1ccc(F)cc1F
